The list is not random: actives were taken first. Their share in the collection is about 1%.
FXN GAA850 act – frataxin GAA850 promoter activation; hit rate 0.56% among 360,000; HEK293 lucGAA850 FXN promoter luciferase reporter, 24 h; percent of 10 µM SAHA response; activation, % at 6 µM;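 active = activation above the average of all compounds screened plus 3 SD, cutoff fixed separately per campaign, cut at about 7.5% in these data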;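 also: 0% = DMSO wells and 100% = 10 µM SAHA wells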
XiGFP reactiv – X-chromosome reactivation activator; XiGFP mouse fibroblasts, % GFP-positive cells imaging, 3 d; cells co-treated with 5-aza-dC sensitizer; scaled so ellipticine positive control = 100%; activation, % at 7.58 µM; AID 743238; hit rate 0.055% among 360,000;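 active = mean normalized replicate activation at least 10% and every replicate at or above 10%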;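 also: 0% = median of on-plate neutral control wells and 100% = ellipticine 6 µM median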
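Material: XiGFP fibroblasts, SV40-immortalized. Buffer or medium: DMEM plus 5-aza-dC sensitizer. Compound: single concentration per compound, delivered by pin transfer. Times: 3 days compound exposure. Controls: ellipticine 6 µM.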
INS-1E GSIS act – GLuc luminescence reporter in INS-1E cells, primary screen for activators of glucose-dependent secretion of insulin | INS-1E GLuc reporter insulin secretion, 2-3 h | activation, % at 16.6 µM | hit rate 0.61% among 370,000 | AID 743287;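 active = lowest replicate activation of at least 40%, so every replicate reaches that level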;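 also: 0% = median of neutral control wells and 100% = median of IBMX positive control wells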
CaV13 ICDI inh – Primary screen for inhibitors of IQ motif and Ca2+-dependent inactivation inhibitor domain binding in CACNA1D, Förster resonance energy transfer in living cells, …. HEK cells, CFP/YFP FRET ICDI-IQ, plate reader, 10 min; percent FRET-ratio fall versus neutral wells. hit rate 0.098% among 340,000. inhibition, % at 12.3 µM. AID 743397;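 active = mean replicate inhibition of at least 30% and at least 1% of replicates passing that level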;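 also: 0% = median of the neutral control wells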
* = called active by the depositor; . = no result shown; ! = not active in a repeat.

SMILES | FXN GAA850 act | XiGFP reactiv | INS-1E GSIS act | CaV13 ICDI inh
C[C@@H]1CN([C@H](C)CO)C(=O)c2cc(NC(=O)CCCN(C)C)ccc2O[C@H]1CN(C)C(=O)Nc1ccccc1 | . | 0 | 12 | .
c1ccc(-c2nc(NCC3CC3)nc3ccsc23)cc1 | 2 | 0 | 78* | -12
Cn1c(/C(C#N)=C/c2ccc(O)cc2)nc2ccccc21 | 3 | 0 | 42* | -3
Cc1ccc(-c2ccc(SCC(=O)Nc3cc(C)on3)nn2)cc1 | -1 | 0 | -4 | -2
CCC(=O)Nc1ccc2c(c1)C(=O)N(C)[C@H]1CC[C@H](CC(=O)NCCc3ccccc3)O[C@@H]1CO2 | . | 0 | 8 | .
CCN(C[C@H]1N[C@@](Cc2ccccc2)(C(=O)OC)[C@H]2C(=O)N(Cc3ccccc3)C(=O)[C@@H]12)C(=O)Nc1ccc(Cl)cc1 | -7 | 0 | -37 | -8
C[C@@H]1ON(C)[C@H]2C[C@H]3c4[nH]c5cccc(Br)c5c4CCN3C(=O)[C@@H]12 | . | 2 | 125* | -3
O/N=C/c1ccccc1OCc1ccccc1Cl | 2 | . | . | .
Cc1cccc2nc(-c3ccco3)c(Nc3ccccc3)n12 | -1 | 0 | 41* | -6
O=C(c1ccco1)N1CCN(C2CN(Cc3ccccc3)S(=O)(=O)C2)CC1 (configuration not stated) | . | 0 | 47* | -6
CN(C)CCCn1c2c3ccccc3ccc2c2oc(=O)c3ccccc3c21 | 4 | 2 | 80* | -35
N=c1n(CCN2CCCCC2)c2ccccc2n1CC(O)COc1ccccc1 (configuration not stated) | 0 | . | 42* | .
Cc1ccc(NC(=O)c2cc(N3C(=O)C=CC3=O)ccc2Cl)cc1C | 4 | 1 | 50* | -6
CCOc1cc(C(=O)N(C)CC(=O)Nc2cccc3ccccc23)ccc1OC | 3 | 0 | 57* | -2
C[C@@H]1CN([C@@H](C)CO)C(=O)c2cccc(NC(=O)C3CC3)c2O[C@H]1CN(C)S(=O)(=O)c1ccc(Cl)cc1 | . | 0 | 21 | .
COc1ccc(/C=N/NC(=O)C(=O)N2CCN(c3ccccc3OC)CC2)cc1 | 8.4* | . | 58 | -5
CC(C)CC#Cc1ccc2c(c1)O[C@H](CN(C)C(=O)c1cnccn1)[C@@H](C)CN([C@H](C)CO)S2(=O)=O | . | -2 | -20 | .
N#C/C(=C/c1ccc(N2CCCCC2)o1)C(=O)Nc1ccc2ccccc2c1 | 2 | 109* | 7 | -77
O=C1Nc2ccccc2-n2nnnc2C1N1CCN(c2ccc(C(F)(F)F)cn2)CC1 (configuration not stated) | . | 0 | -19 | -6
Cc1ccc(OCC(=O)NNc2c3ccccc3nc3ccccc23)cc1 | 3 | 0 | -14 | 48*
COc1ccc(CC(=O)OCC(=O)c2ccc(OC)c(OC)c2)cc1 | 2 | 0 | 41* | -7
Cc1ccsc1C1Nc2ccccc2-c2nc3ccccc3n21 (configuration not stated) | 6 | 30* | . | -3
CC=Cc1ccc2n(c1=O)C[C@H]1[C@H](CO)[C@@H](C(=O)NCC3CC3)[C@@H]2N1CCC (mixture of isomers) | . | 0 | 5 | .
O=C(NC1CCCC1)N[C@H]1CC[C@@H](CC(=O)N2CCOCC2)O[C@@H]1CO | . | 0 | 28 | .
CS(=O)(=O)N1CCCCC1c1cc(C(=O)Nc2cccc3c2CCCC3)no1 (configuration not stated) | 1 | 0 | 54* | -4
SMILES | FXN GAA850 act | XiGFP reactiv | INS-1E GSIS act | CaV13 ICDI inh
C[C@H](CO)N1C[C@H](C)[C@@H](CN(C)Cc2ccc(Cl)c(Cl)c2)Oc2ccc(N(C)C)cc2CC1=O | . | -1 | -31 | .
CCn1c(=O)c2c(nc3n2CCCN3CCc2ccccc2)n(C)c1=O | 0 | . | . | -2
CCCCCCSc1cc(-c2nc3cnccn3c2NCCCC)ccc1OC | 1 | . | 108* | .
Cc1ccc(/C=C2/NC(=O)N(Cc3ccc(Br)cc3)C2=O)o1 | 6 | 0 | 57* | -5
S=c1[nH]c2ccc(Cc3ccc4[nH]c(=S)[nH]c4c3)cc2[nH]1 | 1 | 0 | 13 | 42*
Cc1nc(NC(C)C)c2oc3ccccc3c2n1 | 0 | . | . | .
CCN1[C@@H]2c3ccc(-c4ccccc4F)c(=O)n3C[C@H]1[C@H](CO)[C@H]2C(=O)N1CCCCC1 | . | 0 | -2 | .
COc1cccc(CN(Cc2ccco2)C(c2ccc(F)cc2)c2nnnn2C(C)(C)C)c1 (configuration not stated) | 1 | . | . | .
CCOC(=O)c1cnc2ccc(Cl)cc2c1Nc1ccc(S(=O)(=O)Nc2ncccn2)cc1 | 1 | 0 | 40* | -7
COCCNC(=O)C[C@@H]1CC[C@@H]2[C@H](COc3ccc(NC(=O)c4cnccn4)cc3C(=O)N2C)O1 | . | 0 | 5 | .
c1ccc2c(-c3nc4ccccc4[nH]3)cccc2c1 | -4 | 0 | 6 | -2
F[B-](F)(F)COCc1ccccc1C#Cc1ccccc1 | . | 0 | 98* | -6
CCCCCCCCN1C(=O)[C@@H](CC(=O)N2CCN(C(=O)c3ccco3)CC2)C[C@@]2(C(=O)OC)C1=C[C@H](C1CCCC1)O[C@@H]2C | . | 0 | 54* | -9
COc1ccc(NC(=O)c2sc3nc(N4CCOCC4)c4c(c3c2N)CC(C)(C)OC4)c(OC)c1 | 0 | 0 | 127* | -2
COc1ccc(CCN2C(=O)C=CC2=O)cc1OC | -6 | 0 | 205* | -14
COCc1cn(CC[C@H]2CC[C@@H](NC(=O)Nc3ccc(F)cc3)[C@H](CO)O2)nn1 | . | 0 | 6 | .
O=C(Nc1ncc(Cc2cccc(Cl)c2Cl)s1)C1CCCO1 (configuration not stated) | 5 | 0 | -28 | -5
CCOC(=O)c1cn(-c2ccccc2)nc1-c1cccnc1 | 0 | . | . | -4
CCC(=O)N[C@@H]1CC[C@H](CCNS(=O)(=O)c2ccc(Cl)cc2)O[C@@H]1CO | . | 0 | 10 | .
CN(C)C(=O)C[C@@H]1C=C[C@@H](NC(=O)C2CCOCC2)[C@@H](CO)O1 | . | 0 | 7 | .
Cc1c(C(=O)NCc2ccc3c(c2)OCCO3)sc(=O)n1Cc1ccccc1F | 0 | 0 | -14 | 73*
N#C/C(=C(\O)c1ccco1)c1ccccn1 | 0 | . | 17 | 0
CCn1cc(C(=O)O)c(=O)c2cc(F)c(N3CCN(C(=S)NC(=O)c4ccc(Br)cc4)CC3)cc21 | 3 | 0 | 13 | -5
COc1ccc(NC(=O)N(C)C[C@@H]2OCCCC[C@@H](C)Oc3ccc(NS(=O)(=O)c4ccccc4)cc3C(=O)N([C@H](C)CO)C[C@H]2C)cc1 | . | 0 | -18 | .
Cc1cccc(S(=O)(=O)N2C[C@@H]3N[C@H](C2)C3c2ccc(-c3ccccc3F)cc2)c1 (some centres not stated) | . | 0 | 81*! | .
O=C(C[C@H]1C=C[C@@H](NS(=O)(=O)c2ccc(F)cc2)[C@@H](CO)O1)NCc1ccncn1 | . | 0 | 15 | .
